For one assay, the system named is MCF7. Nature of the assay: Antiproliferative activity against human MCF7 cells after 72 hrs by MTS assay. The conditions noted are these: MCF7, 72 h. In kind it is functional, cell-based.
Assay [1] relates to Calu-6. Nature of the assay: Antiproliferative activity against human Calu6 cells after 72 hrs by MTS assay. In kind it is functional, cell-based. The conditions noted are these: Calu-6, 72 h.
Assay [2] relates to K562. Nature of the assay: Antiproliferative activity against human K562 cells after 72 hrs by MTS assay. In kind it is functional, cell-based. To be noted: K562, 72 h. Background: Tetrazolium dyes change colour on reduction, which living cells bring about.
Assay [3] has as its system Calu-6. In words: Inhibition of cell proliferation in human Calu6 cells at 100 uM after 72 hrs by MTS assay. Format: functional, cell-based. An outline of the steps: (§1)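 Calu-6 cells grown in EMEM with 10% FBS. Seeded at 2,000 cells/well and attached for one day, then treated 72 h at 37°C, 5% CO2. MTS added for 2 h and absorbance read at 490 nm minus 690 nm. % cell death calculated against untreated control. Mean of 3 determinations ± S.E.M.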

Assay [4] deals with Calu-6. In words: Inhibition of cell proliferation in human Calu6 cells up to 1 uM after 72 hrs by MTS assay. In kind it is functional, cell-based. The essentials:
as §1

The target of assay [5] is LSD1/CoREST complex (Homo sapiens) (UniProt O60341+Q9UKL0). In words: Inhibition of recombinant human LSD1/CoREST at 500 nM preincubated for 5 mins followed by ART-(N,N-dimethyl-K)-QTARKSTGGKAPRKQLA substrate addition measured after 25 mins by fluorescence assay relative to control.
LSD1/CoREST complex (Homo sapiens), sequence (Q9UKL0 whole entry, looked up, other chains not shown): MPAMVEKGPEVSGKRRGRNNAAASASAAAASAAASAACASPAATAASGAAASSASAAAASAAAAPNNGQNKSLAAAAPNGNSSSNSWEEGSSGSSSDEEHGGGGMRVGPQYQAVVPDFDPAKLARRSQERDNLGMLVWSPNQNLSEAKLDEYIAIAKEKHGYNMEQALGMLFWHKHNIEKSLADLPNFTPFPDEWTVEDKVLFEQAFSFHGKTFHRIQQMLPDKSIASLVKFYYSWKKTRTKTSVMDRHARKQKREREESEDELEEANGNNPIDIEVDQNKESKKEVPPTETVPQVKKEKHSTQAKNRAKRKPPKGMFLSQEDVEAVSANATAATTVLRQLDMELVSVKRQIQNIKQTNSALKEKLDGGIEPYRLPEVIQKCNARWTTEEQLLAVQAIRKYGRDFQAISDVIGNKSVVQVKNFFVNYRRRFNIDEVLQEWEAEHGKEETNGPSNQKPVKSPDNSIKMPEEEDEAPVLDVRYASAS
Assay [6] has as its system K562. Nature of the assay: Antiproliferative activity against human K562 cells assessed as cell death at 100 uM after 72 hrs by MTS assay relative to control. In kind it is functional.
Assay [7] deals with K562. In words: Antiproliferative activity against human K562 cells assessed as cell death at 1 uM after 72 hrs by MTS assay relative to control. Format: functional.
Assay [8] has as its target Lysine-specific histone demethylase 1A (Homo sapiens) (UniProt O60341). In words: Inhibition of LSD1 in human NCI-H526 cells assessed as increase in H3K4me2 marks at promoter of IGFBP2 at 100 uM after 48 hrs by ChIP-qPCr method. In kind it is cell-based. The essentials:
(§2)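 NCI-H526 small cell lung carcinoma cells treated 48 h at 100 µM alongside an untreated control. Cells formaldehyde cross-linked, nuclei sonicated and chromatin enzymatically digested. IP with H3K4me2 antibody (normal rabbit IgG as negative control) on protein G magnetic beads. Purified DNA quantified by TaqMan qPCR at promoter regions; fold change by comparative CT (Livak). SD from three qPCR wells.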

Assay [9] shares this target. In words: Inhibition of LSD1 in human NCI-H526 cells assessed as increase in H3K4me2 marks at promoter of FEZ1 at 100 uM after 48 hrs by ChIP-qPCr method. In kind it is cell-based. An outline of the steps:
as §2

Structures are written as SMILES. Active and inactive are the calls of the source. No cut-off for these calls is given here. Positions of bridges follow the written chain, without caps; N, C: chain ends. Residues, ends and D or L forms follow the SMILES beside them. *: point of attachment. Stearoyl = CCCCCCCCCCCCCCCCCC(=O)*

A word on the IC50: it is the midpoint of a concentration-inhibition curve. Higher therefore signals weaker potency in that assay. As usually defined, the inhibition is how much of the control response was suppressed.

On to `CSCC[C@H](NC(=O)[C@@H](NC(=O)[C@H](CCCNC(=N)N)NC(=O)[C@H](C)N)[C@@H](C)O)C(=O)N[C@H]1CCCCNC(=O)CC[C@@H](C(=O)N[C@H](C(=O)NCC(=O)NCC(=O)N[C@@H](CCCCN)C(=O)N[C@@H](C)C(=O)N2CCC[C@H]2C(=O)N[C@@H](CCCNC(=N)N)C(=O)N[C@@H](CCCCN)C(=O)N[C@@H](CCC(N)=O)C(=O)N[C@@H](CC(C)C)C(=O)N[C@@H](C)C(N)=O)[C@@H](C)O)NC(=O)[C@H](CCCCN)NC(=O)[C@H](CCCNC(=N)N)NC(=O)[C@H](C)NC(=O)[C@H](C)NC1=O` (H-ARTMKAARKETGGKAPRKQLA-NH2; lactam 5-10), for which the values for the IC50 with MCF7, with Calu-6 [1] and with K562 [2] were 154 µM, 93 µM and 8.2 µM, respectively.

As to `CSCC[C@H](NC(=O)[C@H](C)NC(=O)[C@H](CCCNC(=N)N)NC(=O)[C@H](C)N)C(=O)N[C@H]1CCCCNC(=O)CC[C@@H](C(N)=O)NC(=O)[C@H](CCCCN)NC(=O)[C@H](CCCNC(=N)N)NC(=O)[C@H](C)NC(=O)[C@H]([C@@H](C)O)NC1=O` (H-ARAMKTARKE-NH2; lactam 5-10), the inhibition entry in the assay with Calu-6 [3] and in the assay with Calu-6 [4] was “inactive” in each case. Further, in [5], the inhibition is 59.8%.

As for `CSCC[C@H](NC(=O)[C@H](C)NC(=O)[C@H](CCCNC(=N)N)NC(=O)[C@H](C)N)C(=O)N[C@H]1CCCCNC(=O)CC[C@@H](C(=O)N[C@H](C(=O)NCC(N)=O)[C@@H](C)O)NC(=O)[C@H](CCCCN)NC(=O)[C@H](CCCNC(=N)N)NC(=O)[C@H](C)NC(=O)[C@H]([C@@H](C)O)NC1=O` (H-ARAMKTARKETG-NH2; lactam 5-10), the inhibition entry in the assay on Calu-6 [3] and with Calu-6 [4] was “inactive” in each case. The Activity is recorded as 18% in the assay with K562 [6] and 90% in the assay with K562 [7]. Besides, the inhibition in assay [5] came out at 67.3%.

Regarding `CSCC[C@H](NC(=O)[C@H](C)NC(=O)[C@H](CCCNC(=N)N)NC(=O)[C@H](C)N)C(=O)N[C@H]1CCCCNC(=O)CC[C@@H](C(=O)N[C@H](C(=O)NCC(=O)NCC(=O)N[C@@H](CCCCN)C(=O)N[C@@H](C)C(N)=O)[C@@H](C)O)NC(=O)[C@H](CCCCN)NC(=O)[C@H](CCCNC(=N)N)NC(=O)[C@H](C)NC(=O)[C@H]([C@@H](C)O)NC1=O` (H-ARAMKTARKETGGKA-NH2; lactam 5-10), the inhibition result in the assay on Calu-6 [3] and with Calu-6 [4] was “inactive” each time. The results for the Activity with K562 [6] and in the assay with K562 [7] were 11% and 53%, respectively. Moreover, the inhibition in [5] was 73.4%.

Consider `CCCCCCCCCCCCCCCCCC(=O)NCCCC[C@H](NC(=O)[C@H](C)NC(=O)[C@H](CC(C)C)NC(=O)[C@H](CCC(N)=O)NC(=O)[C@H](CCCCN)NC(=O)[C@H](CCCNC(=N)N)NC(=O)[C@@H]1CCCN1C(=O)[C@H](C)NC(=O)[C@H](CCCCN)NC(=O)CNC(=O)CNC(=O)[C@@H](NC(=O)[C@@H]1CCC(=O)NCCCC[C@H](NC(=O)[C@H](CCSC)NC(=O)[C@@H](NC(=O)[C@H](CCCNC(=N)N)NC(=O)[C@H](C)N)[C@@H](C)O)C(=O)N[C@@H]([C@@H](C)O)C(=O)N[C@@H](C)C(=O)N[C@@H](CCCNC(=N)N)C(=O)N[C@@H](CCCCN)C(=O)N1)[C@@H](C)O)C(N)=O`, for which the results for the IC50 in the assay with MCF7 and in the assay on Calu-6 [1] were 4.4 µM and 7.9 µM, respectively.

On to `CC(C)C[C@H](NC(=O)[C@H](CCC(N)=O)NC(=O)[C@H](CCCCN)NC(=O)[C@H](CCCNC(=N)N)NC(=O)[C@@H]1CCCN1C(=O)[C@H](C)NC(=O)[C@H](CCCCN)NC(=O)CNC(=O)CNC(=O)[C@@H](NC(=O)[C@@H]1CCC(=O)NCCCC[C@H](NC(=O)[C@H](C)NC(=O)[C@@H](NC(=O)[C@H](CCCNC(=N)N)NC(=O)[C@H](C)N)[C@@H](C)O)C(=O)N[C@@H]([C@@H](C)O)C(=O)N[C@@H](C)C(=O)N[C@@H](CCCNC(=N)N)C(=O)N[C@@H](CCCCN)C(=O)N1)[C@@H](C)O)C(=O)N[C@@H](C)C(N)=O` (H-ARTAKTARKETGGKAPRKQLA-NH2; lactam 5-10), for which the IC50 in the assay with MCF7 was found to be 1240 µM; in the assay on Calu-6 [1], 956 µM; in the assay with K562 [2] it was 139 µM.

`c1ccc([C@@H]2C[C@H]2NC2CCNCC2)cc1` (relative stereo): the inhibition entry in assay [8] and in assay [9] was “Active” throughout.

For `CSCC[C@H](NC(=O)[C@@H](NC(=O)[C@H](CCCNC(=N)N)NC(=O)[C@H](C)N)[C@@H](C)O)C(=O)N[C@H]1CCCCNC(=O)CC[C@@H](C(=O)N[C@H](C(=O)NCC(=O)NCC(=O)N[C@@H](CCCCN)C(=O)N[C@@H](C)C(=O)N[C@@H](C)C(=O)N[C@@H](CCCNC(=N)N)C(=O)N[C@@H](CCCCN)C(=O)N[C@@H](CCC(N)=O)C(=O)N[C@@H](CC(C)C)C(=O)N[C@@H](C)C(N)=O)[C@@H](C)O)NC(=O)[C@H](CCCCN)NC(=O)[C@H](CCCNC(=N)N)NC(=O)[C@H](C)NC(=O)[C@H]([C@@H](C)O)NC1=O` (H-ARTMKTARKETGGKAARKQLA-NH2; lactam 5-10), the IC50 in the assay on MCF7 is 385 µM; with Calu-6 [1], 409 µM; in the assay on K562 [2] it was 35.6 µM.

Consider `CCCCCCCCCCCCCCCCCC(=O)NCCCC[C@H](NC(=O)[C@H](C)NC(=O)[C@H](CC(C)C)NC(=O)[C@H](CCC(N)=O)NC(=O)[C@H](CCCCN)NC(=O)[C@H](CCCNC(=N)N)NC(=O)[C@@H]1CCCN1C(=O)[C@H](C)NC(=O)[C@H](CCCCN)NC(=O)CNC(=O)CNC(=O)[C@@H](NC(=O)[C@@H]1CCC(=O)NCCCC[C@H](NC(=O)[C@H](CCSC)NC(=O)[C@H](C)NC(=O)[C@H](CCCNC(=N)N)NC(=O)[C@H](C)N)C(=O)N[C@@H]([C@@H](C)O)C(=O)N[C@@H](C)C(=O)N[C@@H](CCCNC(=N)N)C(=O)N[C@@H](CCCCN)C(=O)N1)[C@@H](C)O)C(N)=O` (H-ARAMKTARKETGGKAPRKQLAK(Stearoyl)-NH2; lactam 5-10), for which the IC50 in the assay on MCF7 worked out at 4.6 µM; with Calu-6 [1] it was 10.1 µM.

As to `CSCC[C@H](NC(=O)[C@@H](NC(=O)[C@H](CCCNC(=N)N)NC(=O)[C@H](C)N)[C@@H](C)O)C(=O)N[C@H]1CCCCNC(=O)CC[C@@H](C(=O)N[C@H](C(=O)NCC(=O)NCC(=O)N[C@@H](C)C(=O)N[C@@H](C)C(=O)N2CCC[C@H]2C(=O)N[C@@H](CCCNC(=N)N)C(=O)N[C@@H](CCCCN)C(=O)N[C@@H](CCC(N)=O)C(=O)N[C@@H](CC(C)C)C(=O)N[C@@H](C)C(N)=O)[C@@H](C)O)NC(=O)[C@H](CCCCN)NC(=O)[C@H](CCCNC(=N)N)NC(=O)[C@H](C)NC(=O)[C@H]([C@@H](C)O)NC1=O` (H-ARTMKTARKETGGAAPRKQLA-NH2; lactam 5-10), the results for the IC50 in the assay with MCF7, with Calu-6 [1] and with K562 [2] were 156 µM, 159 µM and 198 µM, respectively.

Take `CSCC[C@H](NC(=O)[C@H](C)NC(=O)[C@H](CCCNC(=N)N)NC(=O)[C@H](C)N)C(=O)N[C@H]1CCCCNC(=O)CC[C@@H](C(=O)N[C@H](C(=O)NCC(=O)NCC(=O)N[C@@H](CCCCN)C(=O)N[C@@H](C)C(=O)N2CCC[C@H]2C(=O)N[C@@H](CCCNC(=N)N)C(=O)N[C@@H](CCCCN)C(N)=O)[C@@H](C)O)NC(=O)[C@H](CCCCN)NC(=O)[C@H](CCCNC(=N)N)NC(=O)[C@H](C)NC(=O)[C@H]([C@@H](C)O)NC1=O` (H-ARAMKTARKETGGKAPRK-NH2; lactam 5-10): the inhibition result in the assay with Calu-6 [3] and in the assay with Calu-6 [4] was “inactive” each time. The Activity in the assay with K562 [6] amounted to 9.5%; in the assay with K562 [7] it was 59%. The inhibition in [5] came to 98%.

Turning to `CSCC[C@H](NC(=O)[C@@H](NC(=O)[C@H](CCCNC(=N)N)NC(=O)[C@H](C)N)[C@@H](C)O)C(=O)N[C@H]1CCCCNC(=O)CC[C@@H](C(=O)N[C@H](C(=O)N[C@@H](C)C(=O)NCC(=O)N[C@@H](CCCCN)C(=O)N[C@@H](C)C(=O)N2CCC[C@H]2C(=O)N[C@@H](CCCNC(=N)N)C(=O)N[C@@H](CCCCN)C(=O)N[C@@H](CCC(N)=O)C(=O)N[C@@H](CC(C)C)C(=O)N[C@@H](C)C(N)=O)[C@@H](C)O)NC(=O)[C@H](CCCCN)NC(=O)[C@H](CCCNC(=N)N)NC(=O)[C@H](C)NC(=O)[C@H]([C@@H](C)O)NC1=O` (H-ARTMKTARKETAGKAPRKQLA-NH2; lactam 5-10), the concentration for half-maximal inhibition (IC50) in the assay on MCF7 amounted to 1010 µM; in the assay with Calu-6 [1] it was 766 µM; in the assay with K562 [2], 42 µM.

The values are drawn from ChEMBL document CHEMBL4196023, “Cyclic peptide inhibitors of lysine-specific demethylase 1 with improved potency identified by alanine scanning mutagenesis” (Eur J Med Chem, 2018).
